Rows were chosen to be rich in hits. Some 2.3% of all compounds tested hit in one or more screens of this group.
C2C12 statin = suppressors of simvastatin-induced myotoxicity in C2C12 myotubes; ATP luminescence, 48 h; scaled: DMSO 0, geranylgeraniol control 100; rescue of ATP level, % at 7.49 µM; AID 602340; actives 0.78% (n = 330,000);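 active = mean ATP rescue above about 67%, or every replicate alone reaching that limit, limit read from the data, passing the limit was not always enough; inconclusive = no clear call, values can overlap the other calls; inactive = mean under the limit and some replicate under it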;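 also: myotubes were challenged with 10 µM simvastatin during compound exposure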
ERp5 inh = inhibitors of human ERp5; inhibition, % at 9.99 µM; ERp5 insulin aggregation, absorbance 650 nm, 90 min; actives 0.05% (n = 350,000); Q15084;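 active = mean replicate inhibition above about 25%, with every replicate also reaching it, limit read from the data, passing the limit was not always enough; inconclusive = only one of those two criteria met; inactive = neither criterion met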
Target sequence (Q15084 whole entry, looked up): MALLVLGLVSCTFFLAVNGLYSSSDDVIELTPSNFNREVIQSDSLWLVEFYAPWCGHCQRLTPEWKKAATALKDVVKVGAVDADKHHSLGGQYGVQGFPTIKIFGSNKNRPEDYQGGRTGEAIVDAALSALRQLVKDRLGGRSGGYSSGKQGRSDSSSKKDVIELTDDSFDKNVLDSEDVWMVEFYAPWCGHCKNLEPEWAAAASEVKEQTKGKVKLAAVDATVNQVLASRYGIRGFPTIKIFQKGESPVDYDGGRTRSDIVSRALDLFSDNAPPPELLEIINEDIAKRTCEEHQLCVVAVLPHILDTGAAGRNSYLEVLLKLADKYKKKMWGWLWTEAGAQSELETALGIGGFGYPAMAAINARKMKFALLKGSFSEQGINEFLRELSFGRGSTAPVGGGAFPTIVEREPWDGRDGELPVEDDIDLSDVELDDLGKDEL
PDI turbidity = inhibitors of human protein disulfide isomerase; inhibition, % at 10 µM; actives 0.052% (n = 350,000); P07237; PDI insulin aggregation turbidity, A650, 90 min; AID 588391;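 active = mean inhibition across replicates of 30% or more, whatever share of single replicates reach that level; inconclusive = mean inhibition below 30% while every single replicate reaches 30%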
DENV2 CPE rescue = DENV2-induced cell death inhibition. DENV2-infected cells, cytopathic effect rescue, plate reader. CPE inhibition, % at 9.99 µM. actives 1.7% (n = 350,000). AID 651640; in the data active = CPE inhibition above about 20%, passing the limit was not always enough; inconclusive = no clear call, values can overlap the other calls; tested in BHK-21 cells;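 also: 0% = median of neutral control wells and 100% = median of positive control wells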
Cneo AK release = Cryptococcus neoformans lysis via adenylate kinase release; C. neoformans lysis, adenylate kinase release luminescence, 4 h; normalised: neutral wells 0, clomiphene wells 100; lysis activity, % at 15 µM; actives 0.2% (n = 360,000);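 active = mean lysis activity across replicates of at least 80%, whatever share of replicates individually reach that level; inactive = mean lysis activity below 80%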
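Assay system: C. neoformans cells. Amount: yeast cell density of 5 × 10^6 cells/mL. Technique: AK luminescence. Buffer or medium: YPD. Times: static 4 h at 37 °C with compound, 1 h detection. Dosing: single-point compound dose. Read-out: lysis from increased AK signal.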
CFTR F508del cor = CFTR F508del correction in bronchial cells | CFBE cells, YFP halide quenching; stimulated with forskolin plus potentiator P3; % fluorescence drop versus neutral controls | activity (quench increase), % at 7.58 µM | actives 0.36% (n = 350,000) | AID 720511;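 active = mean added fluorescence quench of at least 8% versus neutral control, with both replicates also reaching 8%; inconclusive = only one of the mean or replicate conditions met; inactive = mean below 8% and not both replicates reaching 8%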;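 also: cells transiently co-express mutant CFTR-F508del with the halide-sensitive YFP; corrector assay measuring rescue of mutant channel to the surface after 24 h compound exposure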
Active calls of the source: *; ? = inconclusive; nt = not tested or not shown; ! = not confirmed by another sample.

SMILES	C2C12 statin	ERp5 inh	PDI turbidity	DENV2 CPE rescue	Cneo AK release	CFTR F508del cor
C[C@@H]1CN([C@@H](C)CO)C(=O)c2cc(-c3ccccc3)cnc2O[C@@H]1CN(C)C(=O)C1CCCCC1	5.1	-0.1	nt	12.2	-4.4	0.4
C/C=C/c1ccc2c(c1)O[C@@H](CN(C)C(=O)C1CCOCC1)[C@@H](C)CN([C@@H](C)CO)S2(=O)=O	31.9	3.0	nt	-8.9	-0.6	-0.3
O=C(COc1cccc(C(F)(F)F)c1)Nc1ccc(S(=O)(=O)N2CCCC2)cc1	115.6*	-2.0	-7.0	-2.7	-2.7	-2.5
Cc1ccc(S(=O)(=O)N2[C@@H]3CNC[C@H]2C3c2ccc(-c3ccc(C#N)cc3)cc2)cc1 (stereo partly drawn)	nt	0.4	nt	29.1*	nt	2.6
Cc1ccccc1-c1cc(C(=O)NCc2cccc(Br)c2)nn1CC1CC(c2cccc([N+](=O)[O-])c2)=NO1 (stereo not drawn)	-11.8	-1.3	2.3	34.0*	-2.4	-1.7
O=C(c1ccc(F)cc1)N1CCCCN2[C@@H](CO)[C@@H](c3ccc(C#CC4(O)CCCC4)cc3)[C@@H]2C1	nt	2.2	nt	36.3*	-3.3	-0.8
CC(=C/c1ccccc1)/C=N/Nc1nc(N2CCCCC2)nc(N2CCCCC2)n1	-13.5	-0.8	-0.5	63.6*	-1.0	-1.2
O=C1C(=C2CCc3ccccc32)Cc2ccccc21	11.3	3.4	1.1	-4.1	-8.2	2.3
COc1ccc(CCn2c(C)cc(C(=O)CSc3nnnn3-c3ccccc3)c2C)cc1OC	-48.8	2.6	0.2	nt	1.7	3.6
CO[C@H]1CN(C)C(=O)c2cc(NC(=O)C3CCCC3)ccc2OC[C@H](C)N(CC2CC2)C[C@@H]1C	10.7	5.2	nt	2.2	-0.7	-0.4
COC(=O)COc1cc(C)cc2oc(=O)c(CC(=O)OC)c(C)c12	108.4*	nt	-5.2	nt	-1.1	nt
Cc1cccc(COc2ccccc2C(=O)NC2CCC(O)CC2)c1 (stereo not drawn)	4.6	8.7	14.3	-4.0	-3.0	8.2*
Cc1ncc([N+](=O)[O-])n1Cc1ccccc1	15.3	-1.4	-5.3	50.5*	4.3	6.0
N#C[C@@H]1[C@H](c2ccccc2-c2cccc(F)c2)[C@H](CO)N1C(=O)c1cccnc1	nt	-0.6	nt	5.9	nt	4.5
C[C@@H]1CN([C@H](C)CO)C(=O)c2cccc(N(C)C)c2O[C@@H]1CN(C)C(=O)Nc1ccc2c(c1)OCO2	12.3	0.5	nt	26.9*	2.5	2.4
COc1ccc2c3c([nH]c2c1)[C@@H](CO)N(C(=O)CN1CCOCC1)CC31CN(Cc2ccccc2)C1	nt	7.1	nt	39.7*	nt	1.3
O=S(=O)(c1ccccc1)N1[C@@H]2CNC[C@H]1C2c1ccc(-c2ccc(F)cc2)cc1 (stereo partly drawn)	nt	nt	nt	6.7	nt	1.7
COc1ccc(S(=O)(=O)N(C)C[C@@H]2Oc3c(NC(=O)CCCCCC(=O)Nc4ccccc4N)cccc3C(=O)N([C@H](C)CO)C[C@H]2C)cc1	nt	-0.9	nt	32.1*	nt	-3.8
CNc1ccc2c3c(cccc13)C(=O)N(C)C2=O	nt	-2.7	-5.4	-5.4	nt	20.4*
C[C@@H]1CN([C@@H](C)CO)S(=O)(=O)c2ccc(-c3cccnc3)cc2O[C@@H]1CN(C)C(=O)c1cccc(F)c1	-4.7	-3.0	nt	-9.5	1.6	0.4
Cc1cc(=O)oc2c(C)c(OC(C)C(=O)NCC3CCC(C(=O)O)CC3)ccc12 (stereo not drawn)	2.6	-0.8	nt	3.7	-0.6	-1.6
CCCS(=O)(=O)N1CCCC(C(=O)NCCc2cccc(C)c2)C1 (stereo not drawn)	15.6	2.8	-4.6	26.7*	-3.1	0.4
C[C@@](Cc1ccc(O)c(O)c1)(NN)C(=O)O	-6.7	4.3	8.3	4.9	-0.3	8.4*
COCC(=O)N1CC2(CCN(Cc3ccc(Cl)cc3)CC2)c2c([nH]c3cc(OC)ccc23)[C@@H]1CO	nt	1.1	nt	5.9	nt	1.6
Cc1ccc(S(=O)(=O)N(C)C[C@H]2Oc3c(NC(=O)Nc4ccc(C(F)(F)F)cc4)cccc3C(=O)N([C@H](C)CO)C[C@H]2C)cc1	6.2	2.4	nt	1.2	-0.4	1.1
SMILES	C2C12 statin	ERp5 inh	PDI turbidity	DENV2 CPE rescue	Cneo AK release	CFTR F508del cor
C[C@H](CO)N1C[C@H](C)[C@H](CN(C)S(=O)(=O)c2ccccc2)OCCCC[C@H](C)Oc2ccc(NC(=O)CCCN(C)C)cc2C1=O	nt	1.5	nt	-3.6	0.4	1.2
C=CCOc1c(Cl)cc(Cl)cc1S(=O)(=O)NCCO	-6.3	1.3	3.6	76.7*	1.3	1.7
C[C@@H]1CCCCO[C@H](CN(C)C(=O)Nc2ccc(F)cc2)[C@H](C)CN([C@@H](C)CO)C(=O)c2cc(NC(=O)Cc3ccccc3)ccc2O1	86.8*	1.3	nt	0.5	0.5	-1.0
O=C(Nc1ccc2c(c1)OCO2)N[C@H]1CC[C@H](CCNC(=O)C2CCOCC2)O[C@H]1CO	-2.0	1.9	nt	2.5	-2.9	0.2
C[C@H]1CN([C@@H](C)CO)C(=O)c2cccc(NS(=O)(=O)c3ccc(Cl)cc3)c2O[C@@H]1CN(C)Cc1ccc(C(=O)Nc2ccccc2N)cc1	nt	2.3	nt	21.5*	nt	-2.2
CC(C)NC(=O)N1[C@H](C(=O)N2CCOCC2)[C@@H](CO)[C@@H]2Cn3c(ccc(-c4ccc(F)cc4)c3=O)[C@@H]21	-6.5	-3.2	nt	5.4	41.8	nt
O=C(CC1CC1)N1CC2(C1)[C@H](c1ccccc1)[C@H](CO)N2Cc1ccccn1	nt	20.9	nt	22.7*	nt	1.4
Cc1ccccc1-n1cnc2c(sc3nc(N4CCOCC4)c4c(c32)CCCC4)c1=O	nt	3.1	-1.0	42.0*	nt	2.4
CC(C)(C(=O)N1CCC1(C)C(=O)NS(=O)(=O)c1cccc(Cl)c1)c1ccccc1 (stereo not drawn)	-7.1	2.4	-3.9	43.7*	-0.7	3.0
C[C@H]1CN([C@@H](C)CO)S(=O)(=O)c2ccc(C3=CCCC3)cc2O[C@H]1CN(C)S(=O)(=O)c1ccc(F)cc1	1.8	19.8	nt	-4.2	2.6	1.9
c1ccc(-c2ccncc2)nc1	-0.2	2.0	2.2	79.0*	1.3	-0.7
COc1ccc(C#Cc2ccc3c(c2)[C@@H]2[C@@H](CCN2C(=O)c2cccc(F)c2)[C@@H](CO)N3)cc1	-10.1	2.3	nt	-4.9	13.6	8.7*
COc1ccc2c3c(n(C)c2c1)[C@@H](CO)N(C(=O)CN1CCOCC1)CC31CN(C)C1	nt	nt	nt	-3.1	nt	-0.5
C[C@H]1CN([C@@H](C)CO)C(=O)c2cc(NC(=O)CCN3CCOCC3)ccc2O[C@@H]1CN(C)C(=O)Nc1ccc2c(c1)OCO2	-0.7	1.0	nt	-1.9	1.1	1.5
COc1ccc(/C=C2/C(=O)N(c3cccc(F)c3)N=C2C)c(OC)c1	-1.7	-2.1	-4.2	37.1*	0.0	3.6
COc1ccc(S(=O)(=O)Nc2ccc3c(c2)C(=O)N([C@@H](C)CO)C[C@@H](C)[C@H](CN(C)S(=O)(=O)c2cn(C)cn2)OCCCC[C@@H](C)O3)cc1	nt	7.8	nt	9.1	-0.8	-3.8
